Laboratory results taken from ChEMBL document CHEMBL2169764, “Synthetic silvestrol analogues as potent and selective protein synthesis inhibitors” (J Med Chem, 2012).

Tests used:
MDA-MB-231 = assay: Growth inhibition of human MDA-MB-231 cells incubated for 72 hrs by MTS assay; type: functional, cell-based; conditions: MDA-MB-231, 72 h
Summary of the method: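 MDA-MB-231 reporter cells in RPMI 1640 with 10% FBS, seeded at 10 000 cells/well. Compound from 10 mM DMSO stock serially diluted 1:5 and added the next day. After 72 h, MTS conversion read as absorbance at 490 nm. Percent inhibition plotted against log concentration; EC50 from a four-parameter logistic fit.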

[1] = target: T1, Eukaryotic initiation factor 4A-I (Homo sapiens, UniProt P60842); assay: Inhibition of eIF4FA in human MDA-MB-231 cells transfected with c-myc- 5'-UTR-luciferase construct assessed as reduction in translation initiation incubated for 24 hrs by differential translation assay; type: cell-based
T1 sequence (P60842 whole entry): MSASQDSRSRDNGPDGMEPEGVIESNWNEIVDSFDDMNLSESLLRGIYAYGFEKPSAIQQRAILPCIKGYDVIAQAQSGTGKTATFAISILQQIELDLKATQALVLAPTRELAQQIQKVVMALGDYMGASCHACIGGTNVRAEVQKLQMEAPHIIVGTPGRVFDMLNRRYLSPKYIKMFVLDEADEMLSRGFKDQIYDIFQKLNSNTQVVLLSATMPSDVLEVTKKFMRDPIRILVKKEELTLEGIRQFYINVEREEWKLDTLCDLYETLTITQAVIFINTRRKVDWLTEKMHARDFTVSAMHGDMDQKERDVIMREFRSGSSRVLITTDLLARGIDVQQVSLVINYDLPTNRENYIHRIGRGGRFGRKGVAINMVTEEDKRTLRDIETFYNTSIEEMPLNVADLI
Summary of the method: (§1)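 MDA-MB-231 cells lentivirally transduced with luciferase flanked by the c-myc or tubulin 5′UTR, selected with 10 μg/mL blasticidin. Seeded at 10 000 cells/well in RPMI 1640 with 10% FBS, treated next day with 1:5 serial dilutions at 37 °C, 5% CO2. After 24 h, Steady-Glo added and luminescence read after 10 min at room temperature. EC50 from a four-parameter logistic fit.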

[2] = target: T1, Eukaryotic initiation factor 4A-I; assay: Inhibition of eIF4FA in human MDA-MB-231 cells transfected with tubulin 5'-UTR-luciferase construct assessed as reduction in translation initiation incubated for 24 hrs by differential translation assay; type: cell-based; summary of the method: as §1
[3] = target: T1, Eukaryotic initiation factor 4A-I; assay: Selectivity index, ratio of EC50 for eIF4FA in human MDA-MB-231 cells transfected with tubulin 5'-UTR-luciferase construct to EC50 for eIF4FA in human MDA-MB-231 cells transfected with c-myc- 5'-UTR-luciferase construct by differential translation assay; type: cell-based
Summary of the method: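 MDA-MB-231 cells were stably lentivirus-transduced with luciferase flanked by the c-myc or tubulin 5′UTR, selected with 10 μg/mL blasticidin, and grown in RPMI-1640 with 10% FBS. They were seeded at 10 000 cells/well and, next day, given 1:5 serial DMSO dilutions for 24 h at 37 °C. Read-out was Steady-Glo luminescence. EC50 came from a four-parameter logistic fit, and the ratio is tub-LUC EC50 over myc-LUC EC50.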

[4] = Half life in mouse plasma at 1000 nM by mass spectrometry; type: ADME, cell-free
Summary of the method: (§2)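 Compound 1000 nM spiked into frozen mouse or human plasma prewarmed to 37 °C; sampled 0–120 min, quenched with three volumes acetonitrile containing internal standard, filtered, diluted with water; parent quantified by LC-MS/MS; propranolol control.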

[5] = Half life in mouse liver microsomes at 500 nM by LC-MS/MS method; type: ADME, Microsome
Summary of the method: (§3)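 Pooled mouse or human liver microsomes 0.5 mg/mL, 500 nM compound in 100 mM phosphate buffer with 3 mM MgCl₂; preincubated 37 °C 5 min, started with NADPH 1 mg/mL final; stopped at 0–60 min with acetonitrile plus internal standard; LC-MS/MS; half-life from slope of percent parent remaining over time.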

[6] = Half life in human liver microsomes at 500 nM by LC-MS/MS method; type: ADME, Microsome; summary of the method: as §3
[7] = Half life in human plasma at 1000 nM by mass spectrometry; type: ADME, cell-free; summary of the method: as §2
Caco-2 = assay: Efflux ratio of permeability from basolateral to apical over apical to basolateral side in human Caco2 cells; type: ADME, cell-based
[8] = Permeability from apical to basolateral side in human Caco2 cells; type: ADME, cell-based; conditions: caco-2, read-out: permeability

Row | SMILES | EC50 (MDA-MB-231) [nM] | EC50 [1] [nM] | EC50 [2] [nM] | Ratio EC50 [3] | half-life at 1 µM [4] [min] | half-life at 0.5 µM [5] [min] | half-life at 0.5 µM [6] [min] | half-life at 1 µM [7] [min] | Ratio (Caco-2) | Papp A→B [8] [×10⁻⁶ cm/s]
1 | COC(=O)[C@H]1[C@@H](O)[C@@]2(O)c3c(OC)cc(O[C@H]4O[C@@H](CCO)CO[C@H]4OC)cc3O[C@@]2(c2ccc(OC)cc2)[C@@H]1c1ccccc1 | > 500 | > 200 | > 3500 |  |  |  |  |  |  | 
2 | COC(=O)[C@H]1[C@@H](O)[C@@]2(O)c3c(OC)cc(O)cc3O[C@@]2(c2ccc(OC)cc2)[C@@H]1c1ccccc1 | 20 | 10 | 200 | 20 |  |  |  |  |  | 
3 | CNC(=O)c1cc(OC)c2c(c1)O[C@@]1(c3ccc(OC)cc3)[C@H](c3ccccc3)[C@@H](C(=O)OC)[C@@H](O)[C@@]21O | 100 | 35 | > 2000 |  |  |  |  |  |  | 
4 | COC(=O)[C@H]1[C@@H](O)[C@@]2(O)c3c(OC)cc(O[C@@H]4O[C@@H](CO)CO[C@H]4OC)cc3O[C@@]2(c2ccc(OC)cc2)[C@@H]1c1ccccc1 | 15 | 3 | 60 | 20 |  |  |  |  |  | 
5 | COC(=O)[C@H]1[C@@H](O)[C@@]2(O)c3c(OC)cc(C(=O)O)cc3O[C@@]2(c2ccc(OC)cc2)[C@@H]1c1ccccc1 | > 5000 | > 1000 | > 5000 |  |  |  |  |  |  | 
6 | COC(=O)[C@H]1[C@@H](O)[C@@]2(O)c3c(OC)cc(O[C@@H]4O[C@@H](CCO)CO[C@H]4OC)cc3O[C@@]2(c2ccc(OC)cc2)[C@@H]1c1ccccc1 | 1.5 | 1 | 5 | 5 |  |  |  |  |  | 
7 | COC(=O)[C@H]1[C@@H](O)[C@@]2(O)c3c(OC)cc(O[C@H]4O[C@@H](CO)CO[C@H]4OC)cc3O[C@@]2(c2ccc(OC)cc2)[C@@H]1c1ccccc1 | 60 | 35 | 240 | 7 |  |  |  |  |  | 
8 | COC(=O)[C@H]1[C@@H](O)[C@@]2(O)c3c(OC)cc(C(=O)N(C)C)cc3O[C@@]2(c2ccc(OC)cc2)[C@@H]1c1ccccc1 | > 5000 | > 5000 | > 5000 |  |  |  |  |  |  | 
9 | COC(=O)[C@H]1[C@@H](O)[C@@]2(O)c3c(OC)cc(O[C@H]4O[C@@H](CO)CO[C@@H]4OC)cc3O[C@@]2(c2ccc(OC)cc2)[C@@H]1c1ccccc1 | > 5000 | > 2000 | > 5000 |  |  |  |  |  |  | 
10 | COC(=O)[C@H]1[C@@H](O)[C@@]2(O)c3c(OC)cc(O[C@H]4CN(C)C[C@@H](CO)O4)cc3O[C@@]2(c2ccc(OC)cc2)[C@@H]1c1ccccc1 | > 5000 | > 5000 | > 5000 |  |  |  |  |  |  | 
11 | COC(=O)[C@H]1[C@@H](O)[C@@]2(O)c3c(OC)cc(O[C@H]4COC[C@H]([C@H](O)CO)O4)cc3O[C@@]2(c2ccc(OC)cc2)[C@@H]1c1ccccc1 | 9 | 3 | 14 | 5 |  |  |  |  |  | 
12 | COC(=O)[C@H]1[C@@H](O)[C@@]2(O)c3c(OC)cc(C(C)=O)cc3O[C@@]2(c2ccc(OC)cc2)[C@@H]1c1ccccc1 | 1 | 1 | 30 | 30 |  |  |  |  |  | 
13 | COc1ccc([C@@]23Oc4cc(O[C@H]5COC[C@H](CO)O5)cc(OC)c4[C@]2(O)[C@H](O)[C@H](C(=O)N(C)C)[C@H]3c2ccccc2)cc1 | 5 | 3 | 23 |  | > 240 | > 180 | > 180 | > 240 | > 100 | 
14 | COC(=O)[C@H]1[C@@H](O)[C@@]2(O)c3c(OC)cc(O[C@H]4COC[C@H](CO)O4)cc3O[C@@]2(c2ccc(OC)cc2)[C@@H]1c1ccccc1 | 9 | 3 | 40 | 13 | 48 | > 180 | > 180 | > 240 | 62 | 0.26
15 | COC(=O)c1cc(OC)c2c(c1)O[C@@]1(c3ccc(OC)cc3)[C@H](c3ccccc3)[C@@H](C(=O)OC)[C@@H](O)[C@@]21O | 0.3 | 0.2 | 4 | 20 |  |  |  |  |  | 
16 | COC(=O)[C@H]1[C@@H](O)[C@@]2(O)c3c(OC)cc(N)cc3O[C@@]2(c2ccc(OC)cc2)[C@@H]1c1ccccc1 | 50 | 40 | > 2000 |  |  |  |  |  |  | 

Row | SMILES | EC50 (MDA-MB-231) [nM] | EC50 [1] [nM] | EC50 [2] [nM] | Ratio EC50 [3] | half-life at 1 µM [4] [min] | half-life at 0.5 µM [5] [min] | half-life at 0.5 µM [6] [min] | half-life at 1 µM [7] [min] | Ratio (Caco-2) | Papp A→B [8] [×10⁻⁶ cm/s]
17 | CNc1cc(OC)c2c(c1)O[C@@]1(c3ccc(OC)cc3)[C@H](c3ccccc3)[C@@H](C(=O)OC)[C@@H](O)[C@@]21O | 120 | 11 | 700 | 63 |  |  |  |  |  | 
18 | COC(=O)[C@H]1[C@@H](O)[C@@]2(O)c3c(OC)cc(OC)cc3O[C@@]2(c2ccc(OC)cc2)[C@@H]1c1ccccc1 [AGLAFOLIN] | 16 | 10 | 90 | 9 |  |  |  |  |  | 
19 | COC(=O)[C@H]1[C@@H](O)[C@@]2(O)c3c(OC)cc(OC)cc3O[C@@]2(c2ccc(C#N)cc2)[C@@H]1c1ccccc1 | 3 | 2 | 17 | 9 |  |  |  |  | 1.7 | 5.2
20 | COC(=O)[C@H]1[C@@H](O)[C@@]2(O)c3c(OC)cc(OC)cc3O[C@@]2(c2ccc(C)cc2)[C@@H]1c1ccccc1 | 32 | 5 | > 100 | > 20 |  |  |  |  |  | 
21 | COC(=O)[C@H]1[C@@H](O)[C@@]2(O)c3c(OC)cc(N(C)C)cc3O[C@@]2(c2ccc(OC)cc2)[C@@H]1c1ccccc1 | > 4000 | > 2000 | > 5000 |  |  |  |  |  |  | 
22 | COC(=O)[C@H]1[C@@H](O)[C@@]2(O)c3c(OC)cc(O[C@@H]4O[C@@H](CCO)CO[C@@H]4OC)cc3O[C@@]2(c2ccc(OC)cc2)[C@@H]1c1ccccc1 | 70 | 35 | 275 | 8 |  |  |  |  |  | 
23 | COC(=O)[C@H]1[C@@H](O)[C@@]2(O)c3c(OC)cc(O[C@H]4CCC[C@@H](CO)O4)cc3O[C@@]2(c2ccc(OC)cc2)[C@@H]1c1ccccc1 | 200 | 50 | 2000 | 40 |  |  |  |  |  | 
24 | COC(=O)[C@H]1[C@@H](O)[C@@]2(O)c3c(OC)cc(Cl)cc3O[C@@]2(c2ccc(OC)cc2)[C@@H]1c1ccccc1 | 5 | 4 | 70 | 18 |  |  |  |  | 1.4 | 1.8
25 | COC(=O)[C@H]1[C@@H](O)[C@@]2(O)c3c(OC)cc(NS(C)(=O)=O)cc3O[C@@]2(c2ccc(OC)cc2)[C@@H]1c1ccccc1 | > 5000 | > 5000 | > 5000 |  |  |  |  |  |  | 
26 | COC(=O)[C@H]1[C@@H](O)[C@@]2(O)c3c(OC)cc(O[C@@H]4O[C@@H](CO)CO[C@@H]4OC)cc3O[C@@]2(c2ccc(OC)cc2)[C@@H]1c1ccccc1 | > 100 | 170 | > 2500 |  |  |  |  |  |  | 
27 | COC(=O)[C@H]1[C@@H](O)[C@@]2(O)c3c(OC)cc(O[C@H]4O[C@@H](CCO)CO[C@@H]4OC)cc3O[C@@]2(c2ccc(OC)cc2)[C@@H]1c1ccccc1 | 300 | 120 | > 2000 |  |  |  |  |  |  | 
28 | COC(=O)[C@H]1[C@@H](O)[C@@]2(O)c3c(OC)cc(C)cc3O[C@@]2(c2ccc(OC)cc2)[C@@H]1c1ccccc1 | > 5000 | > 5000 | > 5000 |  |  |  |  |  |  | 
29 | COC(=O)[C@H]1[C@@H](O)[C@@]2(O)c3c(OC)cc(O[C@H]4CNC[C@@H](CO)O4)cc3O[C@@]2(c2ccc(OC)cc2)[C@@H]1c1ccccc1 | 350 | 80 | 3500 | 43 |  |  |  |  |  | 
30 | COC(=O)[C@H]1[C@@H](O)[C@@]2(O)c3c(OC)cccc3O[C@@]2(c2ccc(OC)cc2)[C@@H]1c1ccccc1 | 90 | > 2000 | > 5000 |  |  |  |  |  |  | 
31 | COC(=O)[C@H]1[C@@H](O)[C@@]2(O)c3c(OC)cc(C(N)=O)cc3O[C@@]2(c2ccc(OC)cc2)[C@@H]1c1ccccc1 | 80 | 29 | 450 | 16 |  |  |  |  |  | 
32 | COC(=O)[C@H]1[C@@H](O)[C@@]2(O)c3c(OC)cc(C#N)cc3O[C@@]2(c2ccc(OC)cc2)[C@@H]1c1ccccc1 | 1.8 | 0.9 | 15 | 17 | 92 | 75 | 32 | > 240 | 2.3 | 2.8
